Experimental findings from ChEMBL document CHEMBL1124778, “Synthesis and biological evaluation of prodrugs of zidovudine” (J Med Chem, 1990) are described below.

Structures are written as SMILES.

Tested on in one data set: not listed separately
Kind of data set: Evaluated for Partition coefficient in n-octanol and phosphate buffer pH 7.4. Type of data set: physicochemical. To be noted: octanol/water. In outline: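 Ester solutions in n-octanol equilibrated with phosphate buffer (0.2 M, pH 7.4) at room temperature. Partition coefficient derived from the distribution between the two phases.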
The molecule `Cc1cn([C@H]2C[C@H](N=[N+]=[N-])[C@@H](COC(=O)C(N)Cc3ccccc3)O2)c(=O)[nH]c1=O.O=C(O)C(F)(F)F` (stereo partly drawn) came in with a PC of 3.3.

As to `Cc1cn([C@H]2C[C@H](N=[N+]=[N-])[C@@H](COC(=O)C(N)Cc3ccc(O)cc3)O2)c(=O)[nH]c1=O.O=C(O)C(F)(F)F` (stereo partly drawn), the PC was 0.94.

In turn, `Cc1cn(C2CC(N=[N+]=[N-])C(COC(=O)CCC(N)C(=O)O)O2)c(=O)[nH]c1=O` (stereo not drawn) displayed a PC of 0.12.

`Cc1cn([C@H]2C[C@H](N=[N+]=[N-])[C@@H](COC(=O)c3cccnc3)O2)c(=O)[nH]c1=O` registered a PC of 1.6.

In turn, `Cc1cn([C@H]2C[C@H](N=[N+]=[N-])[C@@H](CO)O2)c(=O)[nH]c1=O` [ZIDOVUDINE] displayed a PC of 1.2.

`CC1=C(/C=C/C(C)=C/C=C/C(C)=C/C(=O)OC[C@H]2O[C@@H](n3cc(C)c(=O)[nH]c3=O)C[C@@H]2N=[N+]=[N-])C(C)(C)CCC1` yielded a PC of 17.9.

The molecule `Cc1cn([C@H]2C[C@H](N=[N+]=[N-])[C@@H](COC(=O)C(N)CCCCN)O2)c(=O)[nH]c1=O.O=C(O)C(F)(F)F` (stereo partly drawn) yielded a PC of 0.01.

The molecule `CCC(C)C(N)C(=O)OC[C@H]1O[C@@H](n2cc(C)c(=O)[nH]c2=O)C[C@@H]1N=[N+]=[N-].O=C(O)C(F)(F)F` (stereo partly drawn) displayed a PC of 10.3.

Turning to `Cc1cn([C@H]2C[C@H](N=[N+]=[N-])[C@@H](COC(=O)C3=CN(C)C=CC3)O2)c(=O)[nH]c1=O`, the PC is given as 7.2.

Turning to `Cc1cn([C@H]2C[C@H](N=[N+]=[N-])[C@@H](COC(=O)CN3CCOCC3)O2)c(=O)[nH]c1=O`, the PC worked out at 2.2.

Tested on in the next data set: not listed separately
The data set is described as follows: In vitro time required for 50% hydrolysis at 37 degree Celsius upon incubation in human plasma. Format: functional, cell-free.
Conditions: not given
In a few lines: (§1)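 Ester (10 mg/mL DMSO stock, diluted 1:100) incubated at 37 °C in human plasma or in rat hepatic microsomes (15.5 mg protein/mL solution). Samples taken over 0–4 h and quenched in ice-cold methanol. Remaining ester quantified by reverse-phase HPLC. t1/2 = time to 50% hydrolysis.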
The molecule `Cc1cn([C@H]2C[C@H](N=[N+]=[N-])[C@@H](COC(=O)C(N)Cc3ccccc3)O2)c(=O)[nH]c1=O.O=C(O)C(F)(F)F` (stereo partly drawn) displayed a T1/2 of 20 min.

Take `Cc1cn([C@H]2C[C@H](N=[N+]=[N-])[C@@H](COC(=O)C(N)Cc3ccc(O)cc3)O2)c(=O)[nH]c1=O.O=C(O)C(F)(F)F` (stereo partly drawn): the T1/2 came to 60 min.

With `Cc1cn(C2CC(N=[N+]=[N-])C(COC(=O)CCC(N)C(=O)O)O2)c(=O)[nH]c1=O` (stereo not drawn), the T1/2 amounted to 70 min.

For the molecule `Cc1cn([C@H]2C[C@H](N=[N+]=[N-])[C@@H](COC(=O)c3cccnc3)O2)c(=O)[nH]c1=O`, the T1/2 was found to be 10 min.

`CC1=C(/C=C/C(C)=C/C=C/C(C)=C/C(=O)OC[C@H]2O[C@@H](n3cc(C)c(=O)[nH]c3=O)C[C@@H]2N=[N+]=[N-])C(C)(C)CCC1`: the T1/2 came to 120 min.

On to `Cc1cn([C@H]2C[C@H](N=[N+]=[N-])[C@@H](COC(=O)C(N)CCCCN)O2)c(=O)[nH]c1=O.O=C(O)C(F)(F)F` (stereo partly drawn), for which the T1/2 was determined as 30 min.

Take `CCC(C)C(N)C(=O)OC[C@H]1O[C@@H](n2cc(C)c(=O)[nH]c2=O)C[C@@H]1N=[N+]=[N-].O=C(O)C(F)(F)F` (stereo partly drawn): the T1/2 is > 240 min.

Regarding `Cc1cn([C@H]2C[C@H](N=[N+]=[N-])[C@@H](COC(=O)C3=CN(C)C=CC3)O2)c(=O)[nH]c1=O`, the T1/2 is > 240 min.

Take `Cc1cn([C@H]2C[C@H](N=[N+]=[N-])[C@@H](COC(=O)CN3CCOCC3)O2)c(=O)[nH]c1=O`: the T1/2 stood at 12 min.

Tested on in another data set: not listed separately
The data set is described as follows: In vitro time required for 50% hydrolysis at 37 degree Celsius upon incubation in rat hepatic microsomes. Type of data set: functional. To be noted: Liver. In outline:
as §1
The molecule `Cc1cn([C@H]2C[C@H](N=[N+]=[N-])[C@@H](COC(=O)C(N)Cc3ccccc3)O2)c(=O)[nH]c1=O.O=C(O)C(F)(F)F` (stereo partly drawn) displayed a T1/2 of 30 min.

`Cc1cn([C@H]2C[C@H](N=[N+]=[N-])[C@@H](COC(=O)C(N)Cc3ccc(O)cc3)O2)c(=O)[nH]c1=O.O=C(O)C(F)(F)F` (stereo partly drawn) gave a T1/2 of 5 min.

Molecule `Cc1cn(C2CC(N=[N+]=[N-])C(COC(=O)CCC(N)C(=O)O)O2)c(=O)[nH]c1=O` (stereo not drawn) returned a T1/2 of 30 min.

In turn, `Cc1cn([C@H]2C[C@H](N=[N+]=[N-])[C@@H](COC(=O)c3cccnc3)O2)c(=O)[nH]c1=O` had a T1/2 of 30 min.

With `CC1=C(/C=C/C(C)=C/C=C/C(C)=C/C(=O)OC[C@H]2O[C@@H](n3cc(C)c(=O)[nH]c3=O)C[C@@H]2N=[N+]=[N-])C(C)(C)CCC1`, the T1/2 is 60 min.

In the case of `Cc1cn([C@H]2C[C@H](N=[N+]=[N-])[C@@H](COC(=O)C(N)CCCCN)O2)c(=O)[nH]c1=O.O=C(O)C(F)(F)F` (stereo partly drawn), the T1/2 came to 14 min.

The molecule `CCC(C)C(N)C(=O)OC[C@H]1O[C@@H](n2cc(C)c(=O)[nH]c2=O)C[C@@H]1N=[N+]=[N-].O=C(O)C(F)(F)F` (stereo partly drawn) yielded a T1/2 of 19 min.

Take `Cc1cn([C@H]2C[C@H](N=[N+]=[N-])[C@@H](COC(=O)C3=CN(C)C=CC3)O2)c(=O)[nH]c1=O`: the T1/2 was 110 min.

For the molecule `Cc1cn([C@H]2C[C@H](N=[N+]=[N-])[C@@H](COC(=O)CN3CCOCC3)O2)c(=O)[nH]c1=O`, the T1/2 came out at 28 min.

Another data set relates to H9. The data set is described as follows: Evaluated in vitro for the concentration required to produce 50% inhibition of proliferation of H9 lymphocytes. Type of data set: functional, cell-based. The settings on record: Homo sapiens. In outline:
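H9 lymphoblastoid cells grown in RPMI 1640 with 15% FBS, penicillin/streptomycin and 2 mM L-glutamine at 37 °C under 5% CO2. Viability read by trypan blue dye exclusion. IC50 taken as the concentration giving 50% inhibition of proliferation.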
`Cc1cn([C@H]2C[C@H](N=[N+]=[N-])[C@@H](COC(=O)C(N)Cc3ccccc3)O2)c(=O)[nH]c1=O.O=C(O)C(F)(F)F` (stereo partly drawn) gave an IC50 of 350 µM.

Take `Cc1cn([C@H]2C[C@H](N=[N+]=[N-])[C@@H](COC(=O)C(N)Cc3ccc(O)cc3)O2)c(=O)[nH]c1=O.O=C(O)C(F)(F)F` (stereo partly drawn): 300 µM corresponded to half-maximal inhibition (IC50).

`Cc1cn(C2CC(N=[N+]=[N-])C(COC(=O)CCC(N)C(=O)O)O2)c(=O)[nH]c1=O` (stereo not drawn) registered an IC50 of 320 µM.

Turning to `Cc1cn([C@H]2C[C@H](N=[N+]=[N-])[C@@H](CO)O2)c(=O)[nH]c1=O` [ZIDOVUDINE], the IC50 is 150 µM.

Molecule `CC1=C(/C=C/C(C)=C/C=C/C(C)=C/C(=O)OC[C@H]2O[C@@H](n3cc(C)c(=O)[nH]c3=O)C[C@@H]2N=[N+]=[N-])C(C)(C)CCC1` gave an IC50 of 25 µM.

For the molecule `Cc1cn([C@H]2C[C@H](N=[N+]=[N-])[C@@H](COC(=O)C(N)CCCCN)O2)c(=O)[nH]c1=O.O=C(O)C(F)(F)F` (stereo partly drawn), the IC50 is 300 µM.

On to `CCC(C)C(N)C(=O)OC[C@H]1O[C@@H](n2cc(C)c(=O)[nH]c2=O)C[C@@H]1N=[N+]=[N-].O=C(O)C(F)(F)F` (stereo partly drawn), for which the concentration for half-maximal inhibition (IC50) turned out to be 250 µM.

In turn, `Cc1cn([C@H]2C[C@H](N=[N+]=[N-])[C@@H](COC(=O)C3=CN(C)C=CC3)O2)c(=O)[nH]c1=O` displayed an IC50 of 336 µM.

`Cc1cn([C@H]2C[C@H](N=[N+]=[N-])[C@@H](COC(=O)CN3CCOCC3)O2)c(=O)[nH]c1=O` came in with a half-maximal inhibitory concentration (IC50) of 320 µM.

Another data set deals with Human immunodeficiency virus 1. Kind of data set: Evaluated in vitro for the concentration required to produce 50% inhibition of replication of HIV-1. Type of data set: functional, organism-based.
Conditions: not given
In the case of `Cc1cn([C@H]2C[C@H](N=[N+]=[N-])[C@@H](COC(=O)C(N)Cc3ccccc3)O2)c(=O)[nH]c1=O.O=C(O)C(F)(F)F` (stereo partly drawn), 0.11 µM corresponded to half-maximal inhibition (IC50).

In turn, `Cc1cn([C@H]2C[C@H](N=[N+]=[N-])[C@@H](COC(=O)C(N)Cc3ccc(O)cc3)O2)c(=O)[nH]c1=O.O=C(O)C(F)(F)F` (stereo partly drawn) had an IC50 of 0.11 µM.

`Cc1cn([C@H]2C[C@H](N=[N+]=[N-])[C@@H](CO)O2)c(=O)[nH]c1=O` [ZIDOVUDINE] displayed a half-inhibitory concentration (IC50) of 0.12 µM.

As for `CC1=C(/C=C/C(C)=C/C=C/C(C)=C/C(=O)OC[C@H]2O[C@@H](n3cc(C)c(=O)[nH]c3=O)C[C@@H]2N=[N+]=[N-])C(C)(C)CCC1`, inhibition was half-maximal at 0.2 µM (IC50).

`CCC(C)C(N)C(=O)OC[C@H]1O[C@@H](n2cc(C)c(=O)[nH]c2=O)C[C@@H]1N=[N+]=[N-].O=C(O)C(F)(F)F` (stereo partly drawn) came in with an IC50 of 0.1 µM.

In the case of `Cc1cn([C@H]2C[C@H](N=[N+]=[N-])[C@@H](COC(=O)C3=CN(C)C=CC3)O2)c(=O)[nH]c1=O`, the IC50 came to 0.05 µM.
